Assay [1] addresses T1, Histone acetyltransferase KAT8 (Homo sapiens) (UniProt Q9H7Z6).
T1 sequence (whole entry): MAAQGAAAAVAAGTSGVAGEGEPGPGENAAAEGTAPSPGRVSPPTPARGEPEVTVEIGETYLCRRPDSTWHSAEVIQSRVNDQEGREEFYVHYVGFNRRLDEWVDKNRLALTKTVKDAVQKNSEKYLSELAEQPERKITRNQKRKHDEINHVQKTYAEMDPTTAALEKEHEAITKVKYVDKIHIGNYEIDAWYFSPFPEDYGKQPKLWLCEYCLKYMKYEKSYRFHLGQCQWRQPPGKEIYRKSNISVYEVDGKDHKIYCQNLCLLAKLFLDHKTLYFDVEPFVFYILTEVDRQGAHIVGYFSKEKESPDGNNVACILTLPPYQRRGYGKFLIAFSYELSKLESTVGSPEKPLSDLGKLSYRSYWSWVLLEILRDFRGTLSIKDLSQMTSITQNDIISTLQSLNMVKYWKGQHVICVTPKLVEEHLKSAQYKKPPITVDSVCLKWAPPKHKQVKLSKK
Nature of the assay: Inhibition of human His-tagged MOF at 50 uM using histone H4 substrate by radioactive acetylation assay relative to control. Put shortly:
(§1)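 His6-tagged hMOF catalytic domain (173-458) from E. coli, preincubated with compound for 15 min at room temperature in modified Tris buffer pH 7.5, then given biotinylated H4-derived peptide and [3H]acetyl-CoA. Reaction ran 240 min at room temperature, was captured on a streptavidin Flashplate, washed and scintillation-counted. Percent inhibition computed; IC50 from a nonlinear dose-response fit.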

Assay [2] deals with T1, Histone acetyltransferase KAT8 (Homo sapiens). The assay is described as follows: Inhibition of human His-tagged MOF at 100 uM using histone H4 substrate by radioactive acetylation assay relative to control. Summed up: as §1
The target in assay [3] is T2, Histone acetyltransferase KAT8 (Homo sapiens, UniProt Q9H7Z6).
T2 sequence (Q9H7Z6 whole entry): T1 sequence (whole entry)
Nature of the assay: Inhibition of human His-tagged MOF preincubated for 10 mins followed by biotin-labeled H4K16 substrate addition measured after 30 mins in presence of acetyl-CoA by alphascreen assay. In general terms: Alpha assays give light when donor and acceptor beads are brought close together.

In assay [4] the target is T1, Histone acetyltransferase KAT8 (Homo sapiens). The assay is described as follows: Inhibition of MOF in human HCT116 cells assessed as decrease in UCP2 mRNA level after 3 days by quantitative real-time PCR analysis. In general terms: In qPCR the cycle at which signal appears reflects the starting amount.
For assay [5], the species on record is Homo sapiens. The assay is described as follows: Selectivity ratio of IC50 for HDAC1 (unknown origin) to IC50 for human His-tagged MOF by alphascreen assay.
For assay [6], the species on record is Homo sapiens. The assay is described as follows: Selectivity ratio of IC50 for DNMT1 (unknown origin) to IC50 for human His-tagged MOF by alphascreen assay.
The target in assay [7] is Protein arginine N-methyltransferase 1 (Homo sapiens, UniProt Q99873). Nature of the assay: Inhibition of PRMT1 (unknown origin).
Assay [8] has as its target DNA (cytosine-5)-methyltransferase 1 (Homo sapiens, UniProt P26358). Nature of the assay: Inhibition of DNMT1 (unknown origin).
The target in assay [9] is T1, Histone acetyltransferase KAT8 (Homo sapiens). Nature of the assay: Inhibition of MOF in human HCT116 cells assessed as decrease in H4K16 acetylation level after 24 hrs by Western blot analysis. The class given is cell-based. Put shortly: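 HCT116 cells treated for 24 h. Lysates run on 4–16% SDS-PAGE, transferred to nitrocellulose, blocked in 5% milk/PBST, primary antibody overnight at 4 °C, HRP donkey anti-rabbit secondary at 1:10000 for 1 h; H4K16 acetylation level read.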
On the technique in general: A western blot detects proteins with antibodies after separation by electrophoresis.

Assay [10] shares this target. The assay is described as follows: Inhibition of human His-tagged MOF using constant concentration acetyl-CoA and varying levels of histone H4 substrate by radioactive acetylation assay.
Assay [11] deals with T2, Histone acetyltransferase KAT8. Nature of the assay: Inhibition of human His-tagged MOF using histone H4 substrate by radioactive acetylation assay. Put shortly:
as §1

Assay [12] relates to HCT-116. The assay is described as follows: Inhibition of colony formation in human HCT116 cells after 14 days by crystal violet staining based assay. The format is functional, cell-based.
The species entered for assay [13] is Homo sapiens. The assay is described as follows: Selectivity ratio of IC50 for PRMT1 (unknown origin) to IC50 for human His-tagged MOF by alphascreen assay.
In assay [14] the target is T1, Histone acetyltransferase KAT8 (Homo sapiens). Nature of the assay: Inhibition of MOF in human HCT116 cells assessed as decrease in SKP2 mRNA level after 3 days by quantitative real-time PCR analysis.
Assay [15] shares this target. The assay is described as follows: Inhibition of human His-tagged MOF using constant concentration histone H4 substrate and varying levels of acetyl-CoA by radioactive acetylation assay.
For assay [16], the system named is HCT-116. The assay is described as follows: Upregulation of IFI16 mRNA level in human HCT116 cells at 50 to 100 uM after 3 days by quantitative real-time PCR analysis.
The target of a further assay is Histone deacetylase 1 (Homo sapiens, UniProt Q13547). Nature of the assay: Inhibition of HDAC1 (unknown origin).
Assay [17] deals with T2, Histone acetyltransferase KAT8. The assay is described as follows: (§2) Binding affinity to human His-tagged MOF by SPR analysis. Summed up:
(§3)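 hMOF catalytic domain (173-458), N-terminal His6, expressed in E. coli BL21(DE3), amine-coupled to a CM5 chip in 10 mM sodium acetate pH 4.0; SPR at 25 °C in HBS (20 mM HEPES pH 7.4, 200 mM NaCl, 0.5% DMSO). Analyte 5–100 μM injected 120 s at 30 μL/min, then 300 s dissociation; Kd from a steady-state fit.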

The target of assay [18] is T1, Histone acetyltransferase KAT8 (Homo sapiens). The assay is described as §2. Summed up:
as §3

The subject of assay [19] is HCT-116. The assay is described as follows: Inhibition of colony formation in human HCT116 cells at 100 uM after 14 days by crystal violet staining based assay. The class given is functional, cell-based.
Assay [20] addresses Histone acetyltransferase KAT2A (Homo sapiens, UniProt Q92830). The assay is described as follows: Inhibition of recombinant human GST-tagged Gcn5 using H3 as substrate in presence of [3H]-acetyl-CoA by phosphor image analysis.

Calls of active or inactive are those of the source. No cut-off for these calls is given here.

As a reminder, the inhibition is the share of the control response that was lost under treatment. One may read the IC50 as the concentration needed to halve the response being measured. As a reminder, the Kd is a measure of binding affinity in units of concentration.

Chain of DNA (cytosine-5)-methyltransferase 1 (P26358 whole entry): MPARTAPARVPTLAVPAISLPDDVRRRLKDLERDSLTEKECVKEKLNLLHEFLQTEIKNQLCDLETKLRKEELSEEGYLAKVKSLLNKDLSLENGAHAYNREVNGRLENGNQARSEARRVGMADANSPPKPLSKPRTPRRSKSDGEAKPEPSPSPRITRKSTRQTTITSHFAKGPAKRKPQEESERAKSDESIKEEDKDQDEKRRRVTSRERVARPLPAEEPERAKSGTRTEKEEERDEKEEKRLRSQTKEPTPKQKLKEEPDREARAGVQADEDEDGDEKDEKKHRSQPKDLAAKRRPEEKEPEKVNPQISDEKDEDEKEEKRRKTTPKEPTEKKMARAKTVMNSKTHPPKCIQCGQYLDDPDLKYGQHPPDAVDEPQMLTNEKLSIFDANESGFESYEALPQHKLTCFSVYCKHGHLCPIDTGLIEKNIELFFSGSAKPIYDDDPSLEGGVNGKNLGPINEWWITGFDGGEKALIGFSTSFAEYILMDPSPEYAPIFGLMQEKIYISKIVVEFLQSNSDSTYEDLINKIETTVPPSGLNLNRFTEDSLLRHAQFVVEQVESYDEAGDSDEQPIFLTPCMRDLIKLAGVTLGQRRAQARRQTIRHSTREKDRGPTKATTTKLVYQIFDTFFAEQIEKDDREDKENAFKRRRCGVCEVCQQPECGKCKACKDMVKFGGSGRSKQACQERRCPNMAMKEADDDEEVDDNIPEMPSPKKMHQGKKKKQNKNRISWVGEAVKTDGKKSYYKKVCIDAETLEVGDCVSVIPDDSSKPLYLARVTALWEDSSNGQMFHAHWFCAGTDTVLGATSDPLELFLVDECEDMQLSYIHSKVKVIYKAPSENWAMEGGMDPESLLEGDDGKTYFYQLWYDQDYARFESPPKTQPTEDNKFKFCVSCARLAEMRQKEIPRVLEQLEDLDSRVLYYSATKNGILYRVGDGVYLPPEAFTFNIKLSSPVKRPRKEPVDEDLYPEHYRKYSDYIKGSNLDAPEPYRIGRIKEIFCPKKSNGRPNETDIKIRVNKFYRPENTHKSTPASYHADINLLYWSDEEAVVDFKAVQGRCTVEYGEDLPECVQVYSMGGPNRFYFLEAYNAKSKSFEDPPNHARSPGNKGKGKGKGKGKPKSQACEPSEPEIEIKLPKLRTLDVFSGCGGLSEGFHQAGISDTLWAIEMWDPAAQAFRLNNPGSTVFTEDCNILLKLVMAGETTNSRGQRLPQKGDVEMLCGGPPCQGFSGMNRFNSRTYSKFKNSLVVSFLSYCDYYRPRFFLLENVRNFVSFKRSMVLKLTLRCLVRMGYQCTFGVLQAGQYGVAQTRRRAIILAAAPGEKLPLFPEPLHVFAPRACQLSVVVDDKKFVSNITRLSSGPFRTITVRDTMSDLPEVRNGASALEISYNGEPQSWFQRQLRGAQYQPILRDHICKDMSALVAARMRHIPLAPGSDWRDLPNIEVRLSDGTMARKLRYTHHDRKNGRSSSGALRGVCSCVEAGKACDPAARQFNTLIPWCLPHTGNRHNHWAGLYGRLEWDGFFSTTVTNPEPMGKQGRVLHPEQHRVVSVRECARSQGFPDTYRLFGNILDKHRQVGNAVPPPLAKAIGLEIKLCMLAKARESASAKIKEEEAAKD
Chain of Histone acetyltransferase KAT2A (Q92830 whole entry): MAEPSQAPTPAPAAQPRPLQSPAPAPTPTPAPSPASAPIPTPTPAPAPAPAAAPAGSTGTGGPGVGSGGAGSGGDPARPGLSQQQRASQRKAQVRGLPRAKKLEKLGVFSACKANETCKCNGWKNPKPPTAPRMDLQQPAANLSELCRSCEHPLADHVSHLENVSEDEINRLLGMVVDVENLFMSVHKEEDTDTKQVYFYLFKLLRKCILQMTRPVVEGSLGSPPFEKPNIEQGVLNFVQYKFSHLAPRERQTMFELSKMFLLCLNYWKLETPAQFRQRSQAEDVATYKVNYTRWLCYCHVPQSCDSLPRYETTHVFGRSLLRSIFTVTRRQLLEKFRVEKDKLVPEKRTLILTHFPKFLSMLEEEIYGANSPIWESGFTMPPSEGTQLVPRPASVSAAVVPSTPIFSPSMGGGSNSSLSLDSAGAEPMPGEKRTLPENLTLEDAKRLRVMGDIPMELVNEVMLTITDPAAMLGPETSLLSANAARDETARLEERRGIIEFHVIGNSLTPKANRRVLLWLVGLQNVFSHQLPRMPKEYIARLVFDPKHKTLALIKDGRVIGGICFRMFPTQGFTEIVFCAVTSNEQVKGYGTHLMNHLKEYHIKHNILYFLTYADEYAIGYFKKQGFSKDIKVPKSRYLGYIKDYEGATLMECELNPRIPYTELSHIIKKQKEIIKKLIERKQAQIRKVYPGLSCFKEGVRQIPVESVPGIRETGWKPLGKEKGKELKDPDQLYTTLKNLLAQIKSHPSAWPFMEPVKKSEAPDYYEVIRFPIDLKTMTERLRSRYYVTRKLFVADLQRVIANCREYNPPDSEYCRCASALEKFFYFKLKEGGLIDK
Chain of Protein arginine N-methyltransferase 1 (Q99873 whole entry): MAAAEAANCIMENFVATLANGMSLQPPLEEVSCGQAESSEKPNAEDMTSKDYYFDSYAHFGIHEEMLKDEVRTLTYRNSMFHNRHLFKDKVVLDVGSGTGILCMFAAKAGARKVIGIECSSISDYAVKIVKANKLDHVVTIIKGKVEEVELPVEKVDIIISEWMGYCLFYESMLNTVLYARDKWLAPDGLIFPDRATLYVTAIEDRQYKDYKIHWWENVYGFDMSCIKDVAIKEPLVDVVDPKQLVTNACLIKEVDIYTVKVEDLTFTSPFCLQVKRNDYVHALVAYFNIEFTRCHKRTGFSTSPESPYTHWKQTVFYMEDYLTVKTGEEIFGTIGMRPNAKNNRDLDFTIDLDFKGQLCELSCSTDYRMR
Chain of Histone deacetylase 1 (Q13547 whole entry): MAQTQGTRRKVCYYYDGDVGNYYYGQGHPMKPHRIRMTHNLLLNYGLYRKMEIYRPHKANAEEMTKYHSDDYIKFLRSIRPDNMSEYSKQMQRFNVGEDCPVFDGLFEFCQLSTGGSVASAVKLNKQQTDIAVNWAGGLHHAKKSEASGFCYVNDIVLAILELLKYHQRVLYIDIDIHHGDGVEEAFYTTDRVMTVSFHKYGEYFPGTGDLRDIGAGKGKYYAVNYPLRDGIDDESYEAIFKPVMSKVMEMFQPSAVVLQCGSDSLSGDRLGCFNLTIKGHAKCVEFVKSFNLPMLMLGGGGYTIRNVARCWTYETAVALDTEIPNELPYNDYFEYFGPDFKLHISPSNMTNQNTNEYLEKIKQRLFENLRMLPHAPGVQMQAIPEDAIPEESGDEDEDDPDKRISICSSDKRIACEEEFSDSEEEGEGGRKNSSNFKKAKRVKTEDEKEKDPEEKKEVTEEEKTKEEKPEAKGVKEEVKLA

As to `CCN(CC)S(=O)(=O)c1ccc(/C=C/c2nc3cc(OC)ccc3s2)cc1`, the values for the inhibition in assay [1] and in assay [2] were 14% and 13%, respectively.
As for `N#Cc1c(-c2ccccc2)cc(-c2cccs2)nc1SCC(=O)NCC(=O)O`, the IC50 in [3] is 74 µM.
On to `CCN(CC)S(=O)(=O)c1ccc(/C=C/c2nc3cc(C)ccc3s2)cc1`, for which the inhibition in [1] turned out to be 0%; in [2] it was 14%.
For the compound `O=S(=O)(NCc1ccccc1)c1ccc(/C=C/c2nc3ccccc3s2)cc1`, the results for the inhibition in assay [1] and in assay [2] were 1% and 11%, respectively.
Turning to `CCN(CC)S(=O)(=O)c1ccc(/C=C/c2nc3ccccc3s2)cc1`, the inhibition entry in assay [4] was “Dose-dependent effect”; in assay [1], 93%; in [9], “Dose-dependent effect”; in [2], 100%; in the assay with HCT-116 [12], “Dose-dependent effect”; in assay [14] it was “Dose-dependent effect”. In addition, the Ratio IC50 in the assay listed under Homo sapiens [5], in the assay listed under Homo sapiens [6] and in the assay listed under Homo sapiens [13] was greater than 11 each time. The IC50 was greater than 100 µM in assay [7], greater than 100 µM in assay [8], 6 µM in assay [11] and greater than 100 µM on Histone deacetylase 1. In [10], the inhibition result is “inactive”. For the same compound, the inhibition result in [15] is “Active”. The outcome in the assay on HCT-116 [16] was Active.
Take `CCN(CC)S(=O)(=O)c1ccc(/C=C/c2nc3ccc(Br)cc3s2)cc1`: the inhibition in [1] came to 5%; in assay [2], 21%.
`CCN(CC)S(=O)(=O)c1ccc(/C=C/c2nc3ccccc3s2)cc1C`: the results for the inhibition in assay [1] and in assay [2] were 28% and 30%, respectively.
In the case of `CCN(CC)S(=O)(=O)c1ccc(/C=C/c2nc3cc(C)c(C)cc3s2)cc1`, the inhibition in assay [1] is 95%; in assay [2], 96%. The IC50 in assay [11] is 7.7 µM.
As to `CCN(CC)S(=O)(=O)c1ccc(/C=C/c2nc3ccccc3s2)cc1F`, the inhibition stood at 16% in assay [1] and 18% in [2].
In the case of `Oc1cc(O)c2sc3nc(-c4cccs4)cc(-c4cccs4)c3c2n1`, the IC50 in [3] turned out to be 23 µM.
`O=S(=O)(Nc1ccccc1)c1ccc(/C=C/c2nc3ccccc3s2)cc1`: the inhibition stood at 13% in [1] and 25% in [2].
Turning to `CCN(CC)S(=O)(=O)c1ccc(/C=C/c2nc3cc(Cl)ccc3s2)cc1`, the inhibition in assay [1] was 64%; in assay [2], 89%. For the same compound, the IC50 in [11] was determined as 30 µM.
Regarding `O=C(CCCCCCC(=O)Nc1ccccc1)NO`, in [9], the inhibition entry is “Dose-dependent effect”.
For `CCN(CC)S(=O)(=O)c1ccc(/C=C/c2nc3cc(F)ccc3s2)cc1`, the Kd in assay [17] was determined as 19 µM. In addition, the Activity entry in assay [18] was “Dose-dependent effect”. Moreover, the inhibition turned out to be 53% in assay [1] and 84% in assay [2]. The IC50 in assay [11] turned out to be 40 µM.
Consider `CCCCCCCc1ccc(CCc2cccc(O)c2C(=O)O)cc1`, for which the inhibition in assay [1] and in [2] was 100% in each case. Further, the IC50 turned out to be 15 µM in [11] and 27 µM in assay [3]. In the assay on HCT-116 [19], the inhibition result is “Active”.
In the case of `CCN(CC)S(=O)(=O)c1ccc(/C=C/c2nc3cc(Br)ccc3s2)cc1`, the inhibition in [1] amounted to 57%; in assay [2] it was 82%. Also, the IC50 in assay [11] turned out to be 30 µM.
Consider `CCN(CC)S(=O)(=O)c1ccc(/C=C/c2nc3ccc(F)cc3s2)cc1`, for which the IC50 in [3] lay in the range of 6.6 to 40 µM.
Turning to `Cc1ccc(C2C(C(=O)c3cc4ccccc4o3)=C(O)C(=O)N2Cc2ccco2)cc1` (configuration not stated), in [3], the IC50 is 29 µM.
With `C=C1C(=O)O[C@H](CCC)[C@H]1C(=O)O`, the IC50 in assay [20] is 100 µM.
As for `COc1ccc(CNS(=O)(=O)c2ccc(/C=C/c3nc4ccccc4s3)cc2)cc1`, the inhibition turned out to be 0% in [1] and 28% in [2].
With `CCc1nnc(NC(=O)CCSCCC(=O)Nc2nnc(CC)s2)s1`, in [3], the IC50 amounted to 18 µM.
As to `Cc1ccc(CNS(=O)(=O)c2ccc(/C=C/c3nc4ccccc4s3)cc2)cc1`, the values for the inhibition in assay [1] and in [2] were 17% and 33%, respectively.
For the compound `CCN(CC)S(=O)(=O)c1ccc(/C=C/c2nc3ccccc3s2)cc1Cl`, the inhibition in assay [1] is 7%; in [2] it was 12%.
Take `CC1CCc2c(sc3nnn(CC(=O)Nc4cccc5ccccc45)c(=O)c23)C1` (configuration not stated): the IC50 in assay [3] came to 25 µM.
As to `O=C(Cc1cccc2ccccc12)Nc1ccc2nc(SCC(=O)N3CCCC3)sc2c1`, the IC50 in assay [3] was 14 µM.
Regarding `CN(C)S(=O)(=O)c1ccc(/C=C/c2nc3ccccc3s2)cc1`, the results for the inhibition in assay [1] and in assay [2] were 9% and 14%, respectively.
In the case of `Cc1ccc(-c2cc(C(=O)O)c3cc4c(C(=O)O)cc(-c5ccc(C)o5)nc4cc3n2)o1`, the IC50 in assay [3] was determined as 17 µM.
